Results on 17 compounds are retold here after ChEMBL document CHEMBL1132538, “Potential multifunctional inhibitors of HIV-1 reverse transcriptase. Novel [AZT]-[TSAO-T] and [d4T]-[TSAO-T] heterodimers modified in the linker and in the dideoxynucleoside region” (J Med Chem, 1999).

Experiment [1] has as its system MT4. The experiment can be described thus: Cytostatic concentration against MT-4 cell. Conditions: Homo sapiens. Type of experiment: functional.
Experiment [2] concerns CCRF-CEM. The experiment can be described thus: Inhibition of HIV-1 induced cytopathicity against CEM cell. Type of experiment: functional, cell-based. The note with it: Homo sapiens. An outline of the steps: (§1)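 HIV-1 or HIV-2 at ~100 CCID50 per mL infecting CEM (4 × 10^5 cells/mL) or MT-4 (3 × 10^5 cells/mL) cells, mixed 1:1 with compound dilutions in microtiter wells. After 4 days, giant cell formation (CEM) or virus-induced cytopathicity (MT-4) scored microscopically.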

In experiment [3] the test system is CCRF-CEM. Put plainly: Cytostatic concentration against CEM cell. Conditions: Homo sapiens. The format is functional.
For experiment [4], the system named is MT4. The experiment can be described thus: Inhibition of HIV-2 induced cytopathicity against MT-4 cell. Conditions: Homo sapiens. Type of experiment: functional, cell-based. The essentials:
as §1

In experiment [5] the test system is MT4. Put plainly: Inhibition of HIV-1 induced cytopathicity against MT-4 cell. The format is functional, cell-based. Conditions: Homo sapiens. An outline of the steps: as §1
Experiment [6] deals with CCRF-CEM. Put plainly: Inhibition of HIV-2 induced cytopathicity against CEM cell. Type of experiment: functional, cell-based. The note with it: Homo sapiens. The essentials:
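CEM cells at 4 × 10^5 per mL infected with HIV-2 at ∼100 CCID50 per mL of cell suspension, then mixed 1:1 with serial compound dilutions. Giant cell formation scored microscopically after 4 days.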

The test system of experiment [7] is CEM (human). The experiment can be described thus: Inhibition of HIV-2 induced cytopathicity against CEM cell.
Experiment [8] concerns MT-4 (human). Put plainly: Cytostatic concentration against MT-4 cell.

SMILES strings stand for the structures. A value given as a limit tells only on which side of the number the result lay.

In the case of `COC(=O)C(C)NP(=O)(OCC1OC(n2cc(C)c(=O)n(CCCCCCBr)c2=O)CC1N=[N+]=[N-])Oc1ccccc1` (stereo unspecified), the 50% cytotoxic concentration (CC50) in experiment [1] and in experiment [3] was 22 µM in each case. For the same compound, the EC50 in experiment [2], in experiment [4], in experiment [5] and in experiment [6] was over 10 µM each time.

For `Cc1cn([C@@H]2O[C@H](CO[Si](C)(C)C(C)(C)C)C3(OS(=O)(=O)C=C3N)[C@H]2O[Si](C)(C)C(C)(C)C)c(=O)[nH]c1=O` (stereo partly specified), the 50% effective concentration (EC50) in experiment [2] was 0.05 µM; in experiment [7] it was over 6 µM; in experiment [4], over 6 µM. The same compound returned a CC50 in experiment [8] of 12 µM.

With `Cc1cn([C@@H]2O[C@H](CO[Si](C)(C)C(C)(C)C)[C@@]3(OS(=O)(=O)C=C3N)[C@H]2O[Si](C)(C)C(C)(C)C)c(=O)n(CC#Cc2cn([C@@H]3C[C@@H](N=[N+]=[N-])[C@H](CO)O3)c(=O)[nH]c2=O)c1=O`, the CC50 was 31 µM in experiment [1] and over 250 µM in experiment [3]. Moreover, the results for the EC50 in experiment [2], in experiment [4] and in experiment [5] were 0.2 µM, over 10 µM and 0.33 µM, respectively.

In the case of `Cc1cn([C@@H]2CC(N=[N+]=[N-])[C@H](CO)O2)c(=O)n(CC#CCn2c(=O)c(C)cn([C@@H]3O[C@H](CO[Si](C)(C)C(C)(C)C)[C@@]4(OS(=O)(=O)C=C4N)[C@H]3O[Si](C)(C)C(C)(C)C)c2=O)c1=O` (stereo partly specified), the figures for the CC50 in experiment [1] and in experiment [3] were 106 µM and over 250 µM, respectively. The EC50 was 0.23 µM in experiment [2], over 250 µM in experiment [4], 1 µM in experiment [5] and over 50 µM in experiment [6].

Regarding `COC(=O)C(C)NP(=O)(OC[C@H]1C=C[C@@H](n2cc(C)c(=O)n(CCCCCCn3c(=O)c(C)cn([C@@H]4O[C@H](CO[Si](C)(C)C(C)(C)C)[C@@]5(OS(=O)(=O)C=C5N)[C@H]4O[Si](C)(C)C(C)(C)C)c3=O)c2=O)O1)Oc1ccccc1` (stereo partly specified), the CC50 in experiment [1] is 37 µM; in experiment [3], over 250 µM. The EC50 was 0.4 µM in experiment [2], over 50 µM in experiment [4], 0.57 µM in experiment [5] and over 50 µM in experiment [6].

For the compound `Cc1cn([C@@H]2C[C@@H](N=[N+]=[N-])[C@H](CO)O2)c(=O)n(C/C=C/Cn2c(=O)c(C)cn([C@@H]3O[C@H](CO[Si](C)(C)C(C)(C)C)[C@@]4(OS(=O)(=O)C=C4N)[C@H]3O[Si](C)(C)C(C)(C)C)c2=O)c1=O`, the CC50 in experiment [1] and in experiment [3] was over 250 µM each time. The EC50 was 0.34 µM in experiment [2], over 250 µM in experiment [4], 0.7 µM in experiment [5] and 57 µM in experiment [6].

Take `Cc1cn([C@@H]2C[C@@H](N=[N+]=[N-])[C@H](CO)O2)c(=O)n(CCOCCn2c(=O)c(C)cn([C@@H]3O[C@H](CO[Si](C)(C)C(C)(C)C)[C@@]4(OS(=O)(=O)C=C4N)[C@H]3O[Si](C)(C)C(C)(C)C)c2=O)c1=O`: the CC50 in experiment [1] and in experiment [3] was over 250 µM throughout. The EC50 in experiment [2] was 0.18 µM; in experiment [4] it was over 250 µM; in experiment [5], 0.31 µM; in experiment [6] it was over 50 µM.

For `COC(=O)C(C)NP(=O)(OC[C@@H]1O[C@H](n2cc(C)c(=O)n(CCCCCCn3c(=O)c(C)cn([C@@H]4O[C@H](CO[Si](C)(C)C(C)(C)C)[C@@]5(OS(=O)(=O)C=C5N)[C@H]4O[Si](C)(C)C(C)(C)C)c3=O)c2=O)C[C@H]1O)Oc1ccccc1` (stereo partly specified), the CC50 in experiment [1] was found to be 25 µM; in experiment [3] it was 104 µM. The EC50 in experiment [2] was 0.25 µM; in experiment [4], over 50 µM; in experiment [5] it was 0.93 µM; in experiment [6], over 50 µM.

Consider `Cc1cn([C@@H]2O[C@H](CO[Si](C)(C)C(C)(C)C)[C@@]3(OS(=O)(=O)C=C3N)[C@H]2O[Si](C)(C)C(C)(C)C)c(=O)n(CC#Cc2cn([C@@H]3C=C[C@H](CO)O3)c(=O)[nH]c2=O)c1=O`, for which the CC50 was 8 µM in experiment [1] and 21 µM in experiment [3]. In addition, the EC50 in experiment [2] was 0.11 µM; in experiment [4], over 10 µM; in experiment [5], 0.18 µM; in experiment [6], over 10 µM.

In the case of `COC(=O)C(C)NP(=O)(OC[C@@H]1O[C@H](n2cc(C)c(=O)n(CCCn3c(=O)c(C)cn([C@@H]4O[C@H](CO[Si](C)(C)C(C)(C)C)[C@@]5(OS(=O)(=O)C=C5N)[C@H]4O[Si](C)(C)C(C)(C)C)c3=O)c2=O)C[C@H]1O)Oc1ccccc1` (stereo partly specified), the CC50 was 31 µM in experiment [1] and over 250 µM in experiment [3]. The EC50 was 0.25 µM in experiment [2], over 50 µM in experiment [4], 0.33 µM in experiment [5] and over 50 µM in experiment [6].

As to `COC(=O)C(C)NP(=O)(OC[C@H]1C=C[C@@H](n2cc(C)c(=O)n(CCCn3c(=O)c(C)cn([C@@H]4O[C@H](CO[Si](C)(C)C(C)(C)C)[C@@]5(OS(=O)(=O)C=C5N)[C@H]4O[Si](C)(C)C(C)(C)C)c3=O)c2=O)O1)Oc1ccccc1` (stereo partly specified), the values for the CC50 in experiment [1] and in experiment [3] were 28 µM and 123 µM, respectively. Also, the EC50 in experiment [2] came to 0.17 µM; in experiment [4], 26 µM; in experiment [5] it was 0.18 µM; in experiment [6], 15 µM.

Consider `COC(=O)C(C)NP(=O)(OC[C@@H]1O[C@H](n2cc(C)c(=O)n(CCCn3c(=O)c(C)cn([C@@H]4O[C@H](CO[Si](C)(C)C(C)(C)C)[C@@]5(OS(=O)(=O)C=C5N)[C@H]4O[Si](C)(C)C(C)(C)C)c3=O)c2=O)C[C@H]1N=[N+]=[N-])Oc1ccccc1` (stereo partly specified), for which the CC50 in experiment [1] and in experiment [3] was over 250 µM throughout. Moreover, the EC50 in experiment [2] is 0.65 µM; in experiment [4] it was over 250 µM; in experiment [5], 3.2 µM; in experiment [6], over 250 µM.

Consider `Cc1cn([C@@H]2O[C@H](CO[Si](C)(C)C(C)(C)C)[C@@]3(OS(=O)(=O)C=C3N)[C@H]2O[Si](C)(C)C(C)(C)C)c(=O)n(CC#CC#CCn2c(=O)c(C)cn([C@H]3O[C@@H](CO[Si](C)(C)C(C)(C)C)[C@]4(OS(=O)(=O)C=C4N)[C@@H]3O[Si](C)(C)C(C)(C)C)c2=O)c1=O`, for which the values for the CC50 in experiment [1] and in experiment [3] were 65 µM and over 250 µM, respectively. Further, the EC50 in experiment [2] is over 50 µM; in experiment [4], over 250 µM; in experiment [5], over 50 µM; in experiment [6], over 250 µM.

Consider `Cc1cn([C@@H]2O[C@H](CO[Si](C)(C)C(C)(C)C)[C@@]3(OS(=O)(=O)C=C3N)[C@H]2O[Si](C)(C)C(C)(C)C)c(=O)n(CC#Cc2cn([C@@H]3C[C@@H](O)[C@H](CO)O3)c(=O)[nH]c2=O)c1=O`, for which the CC50 in experiment [1] is 15 µM; in experiment [3] it was 21 µM. The EC50 in experiment [2] was 0.55 µM; in experiment [4] it was over 10 µM; in experiment [5], 0.44 µM; in experiment [6] it was over 10 µM.

With `COC(=O)C(C)NP(=O)(OC[C@@H]1O[C@H](n2cc(C)c(=O)n(CCCCCCn3c(=O)c(C)cn([C@@H]4O[C@H](CO[Si](C)(C)C(C)(C)C)[C@@]5(OS(=O)(=O)C=C5N)[C@H]4O[Si](C)(C)C(C)(C)C)c3=O)c2=O)C[C@H]1N=[N+]=[N-])Oc1ccccc1` (stereo partly specified), the CC50 in experiment [1] and in experiment [3] was over 250 µM each time. The EC50 was 1.7 µM in experiment [2], over 250 µM in experiment [4] and over 250 µM in experiment [6].

For `Cc1cn([C@@H]2O[C@H](CO[Si](C)(C)C(C)(C)C)[C@@]3(OS(=O)(=O)C=C3N)[C@H]2O[Si](C)(C)C(C)(C)C)c(=O)n(CCCn2c(=O)c(C)cn([C@H]3C[C@H](N=[N+]=[N-])[C@@H](CO)O3)c2=O)c1=O`, the CC50 in experiment [1] and in experiment [3] was over 100 µM each time. For the same compound, the EC50 in experiment [2] came out at 0.09 µM; in experiment [5] it was 0.38 µM.

`COC(=O)C(C)NP(=O)(OCC1OC(n2cc(C)c(=O)n(CCCBr)c2=O)CC1N=[N+]=[N-])Oc1ccccc1` (stereo unspecified): the CC50 in experiment [1] was 44 µM; in experiment [3] it was 41 µM. Further, the EC50 in experiment [2], in experiment [4], in experiment [5] and in experiment [6] was over 50 µM throughout.
